Data on 34 molecules can be found in ChEMBL document CHEMBL1250422 (Bioorg Med Chem, 2010).

The target of one assay is Galectin-7 (Homo sapiens, UniProt P47929). The assay is described as follows: Binding affinity to human galectin 7 at 4 degC by competitive fluorescence polarization assay. In outline:
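Human galectin-7 was tested in a competitive fluorescence polarization assay at 4 °C because assay sensitivity is lower. Kd values were derived from inhibition of the fluorescent probe binding.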
For orientation: Polarisation of emitted light reports the rotation of a fluorescent probe.

A further assay concerns the target Galectin-9 (Homo sapiens, UniProt O00182). The assay is described as follows: Binding affinity to human galectin 9 N-terminal domain at 20 degC by competitive fluorescence polarization assay. In outline:
(§1)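 Human galectin (galectin-3, or the N-terminal domain of galectin-8 or -9) run in a competitive fluorescence polarization assay at 20 °C. Kd values were derived from inhibition of the fluorescent probe binding.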

The target of the next assay is T1, Galectin-8 (Homo sapiens, UniProt O00214).
T1 sequence (O00214 whole entry): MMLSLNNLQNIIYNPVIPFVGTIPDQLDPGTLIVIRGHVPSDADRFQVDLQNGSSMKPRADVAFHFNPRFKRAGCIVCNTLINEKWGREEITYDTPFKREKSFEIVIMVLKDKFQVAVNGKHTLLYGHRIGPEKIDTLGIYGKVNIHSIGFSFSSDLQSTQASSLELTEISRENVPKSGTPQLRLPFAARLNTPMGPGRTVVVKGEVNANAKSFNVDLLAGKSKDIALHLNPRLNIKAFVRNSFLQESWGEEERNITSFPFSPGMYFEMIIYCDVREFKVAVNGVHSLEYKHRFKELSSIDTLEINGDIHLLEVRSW
The assay is described as follows: Binding affinity to human galectin 8 N-terminal domain at 20 degC by competitive fluorescence polarization assay. In outline:
as §1

The target of another assay is Galectin-3 (Homo sapiens, UniProt P17931). The assay is described as follows: Binding affinity to human galectin 3 at 20 degC by competitive fluorescence polarization assay. Summed up:
as §1

Galectin-3, sequence (P17931 whole entry): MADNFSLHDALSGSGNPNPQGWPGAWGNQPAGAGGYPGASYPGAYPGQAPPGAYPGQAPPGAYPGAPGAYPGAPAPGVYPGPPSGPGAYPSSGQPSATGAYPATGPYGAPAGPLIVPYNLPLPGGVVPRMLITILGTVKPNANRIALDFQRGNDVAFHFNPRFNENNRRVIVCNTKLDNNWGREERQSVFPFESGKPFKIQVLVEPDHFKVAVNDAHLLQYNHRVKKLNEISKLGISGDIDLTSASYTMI
Galectin-9, sequence (O00182 whole entry, the tested form may be a part): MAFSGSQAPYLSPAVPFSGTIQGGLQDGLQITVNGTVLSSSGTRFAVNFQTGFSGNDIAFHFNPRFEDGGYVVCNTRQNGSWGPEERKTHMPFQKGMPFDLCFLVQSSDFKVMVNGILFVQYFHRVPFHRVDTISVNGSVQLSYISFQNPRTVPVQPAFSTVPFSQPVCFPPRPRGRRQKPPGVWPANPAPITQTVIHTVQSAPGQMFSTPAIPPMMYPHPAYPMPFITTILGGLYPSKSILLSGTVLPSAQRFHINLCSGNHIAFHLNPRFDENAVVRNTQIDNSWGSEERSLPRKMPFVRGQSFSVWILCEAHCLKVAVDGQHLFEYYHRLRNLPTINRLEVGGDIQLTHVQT
Galectin-7, sequence (P47929 whole entry): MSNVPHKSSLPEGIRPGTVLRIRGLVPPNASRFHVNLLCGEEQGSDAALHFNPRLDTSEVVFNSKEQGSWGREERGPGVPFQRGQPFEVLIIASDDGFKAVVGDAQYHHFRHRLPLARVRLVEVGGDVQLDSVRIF

As to `CCCCNC(=O)c1cn([C@H]2[C@@H](O)[C@@H](CO)O[C@@H](S[C@@H]3O[C@H](CO)[C@H](O)[C@H](n4cc(C(=O)NCCCC)nn4)[C@H]3O)[C@@H]2O)nn1`, the Kd was found to be 5.4 µM on Galectin-7, 1.1 µM at Galectin-9, 58 µM on Galectin-8 and 0.029 µM on Galectin-3.

With `CO[C@@H]1O[C@H](CO)[C@@H](O[C@@H]2O[C@H](CO)[C@H](O)[C@H](O)[C@H]2O)[C@H](O)[C@H]1NC(C)=O`, the dissociation constant (Kd) on Galectin-7 was 5500 µM; on Galectin-9, 490 µM; at Galectin-8, 1000 µM; at Galectin-3, 59 µM.

As to `COc1cccc(-c2cn([C@H]3[C@@H](O)[C@@H](CO)O[C@@H](SC)[C@@H]3O)nn2)c1`, the dissociation constant Kd at Galectin-7 was 2800 µM; at Galectin-9, 2100 µM; on Galectin-8, above 5000 µM; at Galectin-3 it was 130 µM.

For `CS[C@@H]1O[C@H](CO)[C@H](O)[C@H](n2nnc(C(N)=O)c2N)[C@H]1O`, the Kd on Galectin-7 was 2700 µM; on Galectin-9, above 5000 µM; at Galectin-8, above 5000 µM; on Galectin-3 it was above 2000 µM.

In the case of `CS[C@@H]1O[C@H](CO)[C@H](O)[C@H](n2cc(-c3ccccc3F)nn2)[C@H]1O`, the equilibrium dissociation constant (Kd) is above 2000 µM at Galectin-7, 1700 µM on Galectin-9, above 5000 µM on Galectin-8 and 200 µM at Galectin-3.

On to `CS[C@@H]1O[C@H](CO)[C@H](O)[C@H](n2cc(C(=O)NCc3ccccc3)nn2)[C@H]1O`, for which the Kd is 2100 µM at Galectin-7, 540 µM at Galectin-9 and above 5000 µM on Galectin-8.

As for `O=C(NCCc1ccccc1)c1cn([C@H]2[C@@H](O)[C@@H](CO)O[C@@H](S[C@@H]3O[C@H](CO)[C@H](O)[C@H](n4cc(C(=O)NCCc5ccccc5)nn4)[C@H]3O)[C@@H]2O)nn1`, the equilibrium dissociation constant (Kd) was 2 µM on Galectin-7, 1.1 µM on Galectin-9, 20 µM on Galectin-8 and 0.15 µM at Galectin-3.

On to `COc1cc(OC)cc(C(=O)N[C@@H]2[C@@H](O)[C@@H](S[C@@H]3O[C@H](CO)[C@H](O)[C@H](NC(=O)c4cc(OC)cc(OC)c4)[C@H]3O)O[C@H](CO)[C@@H]2O)c1`, for which the Kd came to 2.8 µM at Galectin-7, 1.8 µM at Galectin-9, 100 µM on Galectin-8 and 0.05 µM at Galectin-3.

Turning to `CS[C@@H]1O[C@H](CO)[C@H](O)[C@H](n2cc(C3(O)CCCCC3)nn2)[C@H]1O`, the equilibrium dissociation constant (Kd) is above 5000 µM on Galectin-7, 1000 µM on Galectin-9, above 5000 µM on Galectin-8 and 1600 µM at Galectin-3.

In the case of `CNC(=O)c1nnn([C@H]2[C@@H](O)[C@@H](CO)O[C@@H](SC)[C@@H]2O)c1C(=O)NC`, the Kd on Galectin-7, on Galectin-9 and at Galectin-3 was above 5000 µM throughout.

As to `CNC(=O)c1cn([C@H]2[C@@H](O)[C@@H](CO)O[C@@H](O[C@H]3[C@H](O)[C@@H](NC(C)=O)[C@H](OC)O[C@@H]3CO)[C@@H]2O)nn1`, the figures for the Kd at Galectin-7, at Galectin-9 and on Galectin-8 were 130 µM, 73 µM and above 2000 µM, respectively.

Regarding `CS[C@@H]1O[C@H](CO)[C@H](O)[C@H](n2cc(-c3cccc4ccccc34)nn2)[C@H]1O`, the dissociation constant Kd at Galectin-7 is 810 µM; at Galectin-9, 690 µM; at Galectin-8 it was above 5000 µM; at Galectin-3 it was 120 µM.

Take `CS[C@@H]1O[C@H](CO)[C@H](O)[C@H](n2nncc2S(=O)(=O)c2ccc(C)cc2)[C@H]1O`: the Kd is 1600 µM at Galectin-9 and above 5000 µM on Galectin-3.

Regarding `COc1ccc(-c2cn([C@H]3[C@@H](O)[C@@H](CO)O[C@@H](SC)[C@@H]3O)nn2)cc1`, the values for the Kd on Galectin-7, on Galectin-9 and on Galectin-3 were 2000 µM, above 5000 µM and 260 µM, respectively.

As for `CS[C@@H]1O[C@H](CO)[C@H](O)[C@H](n2ccnn2)[C@H]1O`, the Kd on Galectin-7 was 2400 µM; at Galectin-9, above 5000 µM; on Galectin-8, above 5000 µM; on Galectin-3, above 5000 µM.

As to `CO[C@@H]1O[C@H](CO)[C@@H](O[C@@H]2O[C@H](CO)[C@H](O)[C@H](NC(=O)c3ccc4ccccc4c3)[C@H]2O)[C@H](O)[C@H]1NC(C)=O`, the Kd at Galectin-7 is above 100 µM; at Galectin-9, above 100 µM; on Galectin-8 it was above 100 µM; at Galectin-3, 0.48 µM.

For the molecule `CO[C@@H]1O[C@H](CO)[C@H](O)[C@H](O)[C@H]1O`, the results for the dissociation constant (Kd) on Galectin-7 and at Galectin-9 were 4800 µM and 3300 µM, respectively.

For the molecule `CS[C@@H]1O[C@H](CO)[C@H](O)[C@H](n2cc(CO)nn2)[C@H]1O`, the Kd is 2500 µM on Galectin-7, above 5000 µM at Galectin-9, above 5000 µM on Galectin-8 and above 5000 µM at Galectin-3.

Turning to `CS[C@@H]1O[C@H](CO)[C@H](O)[C@H](n2cc(-c3ccccc3)nn2)[C@H]1O`, the dissociation constant Kd is 1700 µM on Galectin-7, 1300 µM on Galectin-9, above 5000 µM on Galectin-8 and 150 µM on Galectin-3.

As to `CS[C@@H]1O[C@H](CO)[C@H](O)[C@H](n2cc(S(=O)(=O)c3ccc(C)cc3)nn2)[C@H]1O`, the equilibrium dissociation constant (Kd) is 2000 µM at Galectin-7, 330 µM on Galectin-9 and 130 µM at Galectin-3.

With `COC(=O)c1cn([C@H]2[C@@H](O)[C@@H](CO)O[C@@H](SC)[C@@H]2O)nn1`, the dissociation constant Kd on Galectin-7 is above 5000 µM; at Galectin-9, 430 µM; on Galectin-8, above 5000 µM; at Galectin-3, 1300 µM.

On to `CO[C@@H]1O[C@H](CO)[C@@H](O[C@@H]2O[C@H](CO)[C@H](O)[C@H](n3cc(C(=O)Nc4cccc5ccccc45)nn3)[C@H]2O)[C@H](O)[C@H]1NC(C)=O`, for which the Kd at Galectin-7 is 83 µM; on Galectin-9 it was 13 µM; on Galectin-8, above 2000 µM; on Galectin-3, 0.66 µM.

`CO[C@@H]1O[C@H](CO)[C@@H](O[C@@H]2O[C@H](CO)[C@H](O)[C@H](n3cc(C(=O)NCc4ccccc4)nn3)[C@H]2O)[C@H](O)[C@H]1NC(C)=O`: the Kd was 74 µM at Galectin-7, 12 µM at Galectin-9, above 2000 µM on Galectin-8 and 1.5 µM at Galectin-3.

With `CCCc1cn([C@H]2[C@@H](O)[C@@H](CO)O[C@@H](SC)[C@@H]2O)nn1`, the Kd on Galectin-7 is 2200 µM; at Galectin-9, above 5000 µM; on Galectin-8, above 5000 µM; on Galectin-3 it was above 5000 µM.

For `CNC(=O)c1cn([C@H]2[C@@H](O)[C@@H](CO)O[C@@H](SC)[C@@H]2O)nn1`, the Kd at Galectin-9 is 1100 µM; at Galectin-8 it was above 5000 µM.

For the molecule `COCCNC(=O)c1cn([C@H]2[C@@H](O)[C@@H](CO)O[C@@H](S[C@@H]3O[C@H](CO)[C@H](O)[C@H](n4cc(C(=O)NCCOC)nn4)[C@H]3O)[C@@H]2O)nn1`, the Kd on Galectin-7 was found to be 4.7 µM; on Galectin-9, 2.3 µM; at Galectin-8, 90 µM; at Galectin-3 it was 0.25 µM.

`CS[C@@H]1O[C@H](CO)[C@H](O)[C@H](n2cc(-c3cccnc3)nn2)[C@H]1O`: the dissociation constant Kd was 1600 µM at Galectin-9, 670 µM on Galectin-8 and 1900 µM at Galectin-3.

Consider `O=C(NCc1ccccc1)c1cn([C@H]2[C@@H](O)[C@@H](CO)O[C@@H](S[C@@H]3O[C@H](CO)[C@H](O)[C@H](n4cc(C(=O)NCc5ccccc5)nn4)[C@H]3O)[C@@H]2O)nn1`, for which the dissociation constant (Kd) is 8.3 µM at Galectin-7, 0.53 µM at Galectin-9, 47 µM on Galectin-8 and 0.39 µM at Galectin-3.

Regarding `CCCCNC(=O)c1cn([C@H]2[C@@H](O)[C@@H](CO)O[C@@H](SC)[C@@H]2O)nn1`, the dissociation constant (Kd) on Galectin-7 was 1100 µM; on Galectin-9 it was 640 µM; on Galectin-8 it was above 5000 µM; at Galectin-3, 150 µM.

In the case of `CNC(=O)c1cn([C@H]2[C@@H](O)[C@@H](CO)O[C@@H](S[C@@H]3O[C@H](CO)[C@H](O)[C@H](n4cc(C(=O)NC)nn4)[C@H]3O)[C@@H]2O)nn1`, the equilibrium dissociation constant (Kd) on Galectin-7 came to 8 µM; on Galectin-9 it was 0.91 µM; at Galectin-8, 81 µM; at Galectin-3 it was 0.12 µM.

On to `CC(O)CNC(=O)c1cn([C@H]2[C@@H](O)[C@@H](CO)O[C@@H](S[C@@H]3O[C@H](CO)[C@H](O)[C@H](n4cc(C(=O)NCC(C)O)nn4)[C@H]3O)[C@@H]2O)nn1` (some centres undefined), for which the dissociation constant (Kd) amounted to 5 µM at Galectin-7, 2.1 µM on Galectin-9, 58 µM on Galectin-8 and 0.12 µM on Galectin-3.

`C=CCNC(=O)c1cn([C@H]2[C@@H](O)[C@@H](CO)O[C@@H](S[C@@H]3O[C@H](CO)[C@H](O)[C@H](n4cc(C(=O)NCC=C)nn4)[C@H]3O)[C@@H]2O)nn1`: the Kd was 3.4 µM at Galectin-7, 0.74 µM at Galectin-9, 66 µM on Galectin-8 and 0.065 µM on Galectin-3.

Take `CS[C@@H]1O[C@H](CO)[C@H](O)[C@H](n2cc(C(=O)NCCN3CCOCC3)nn2)[C@H]1O`: the Kd on Galectin-7 is above 5000 µM; at Galectin-9 it was 470 µM; at Galectin-8 it was above 5000 µM; on Galectin-3, 520 µM.

In the case of `CS[C@@H]1O[C@H](CO)[C@H](O)[C@H](n2cc(C(=O)NCCCO)nn2)[C@H]1O`, the Kd is 1500 µM at Galectin-7, 1900 µM at Galectin-9, above 5000 µM on Galectin-8 and 360 µM at Galectin-3.

The term Kd denotes a measure of binding affinity in units of concentration. A higher Kd goes with a looser complex.
